Results taken from ChEMBL document CHEMBL1122222, “Synthesis and biological activities of the Z isomers of carbapenem antibiotics” (J Med Chem, 1983).
Converted amounts (≈) assume the structure as drawn.

Tests used:
[1] = tested on: Mus musculus; assay: Effective does against ip infected Escherichia coli O-111 […] when administered sc; format: functional
Method in brief: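 Slc:ICR mice; ED50 calculated by the Reed–Muench method from survival recorded 5 days after infection.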

[2] = tested on: Proteus vulgaris; assay: Inhibition of growth of Proteus vulgaris IFO 3988; format: functional
Method in brief: (§1)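 Agar dilution MIC on Trypticase soy agar; inoculum one loopful of bacterial suspension at 10⁸ cfu/mL.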

[3] = tested on: Morganella morganii; assay: Inhibition of growth of Proteus morganii IFO 3168; format: functional; method in brief: as §1
[4] = tested on: Escherichia coli; assay: Inhibition of growth of Escherichia coli T-7; format: functional; method in brief: as §1
[5] = tested on: Proteus mirabilis; assay: Inhibition of growth of Proteus mirabilis IFO 3849; format: functional; method in brief: as §1
[6] = tested on: Serratia marcescens; assay: Inhibition of growth of Serratia marcescens IFO 12648; format: functional; conditions: Serratia marcescens, IFO 12648; read-out: MIC; method in brief: as §1
[7] = tested on: Enterobacter cloacae; assay: Inhibition of growth of Enterobacter cloacae IFO 12937; format: functional; method in brief: as §1
[8] = tested on: Acinetobacter calcoaceticus; assay: Inhibition of growth of Acinetobacter calcoaceticus. IFO 13006; format: functional, acinetobacter calcoacet; method in brief: as §1
[9] = tested on: Staphylococcus aureus; assay: Inhibition of growth of Staphylococcus aureus 308 A-1; format: functional; method in brief: as §1
[10] = tested on: Citrobacter freundii; assay: Inhibition of growth of Citrobacter freundii IFO 12681; format: functional; method in brief: as §1
[11] = tested on: Pseudomonas aeruginosa; assay: Inhibition of growth of Pseudomonas aeruginosa IFO 3455; format: functional; method in brief: as §1
[12] = tested on: Klebsiella pneumoniae; assay: Inhibition of growth of Klebsiella pneumoniae DT; format: functional; conditions: Klebsiella pneumoniae; read-out: MIC; method in brief: as §1
[13] = tested on: Escherichia coli; assay: MIC against Escherichia coli O-111; format: functional; conditions: Escherichia coli; read-out: MIC; method in brief: as §1
[14] = target: Beta-lactamase (Proteus vulgaris, UniProt P52664); assay: Beta-lactamase inhibitory activity against cephalosporinase of Proteus vulgaris GN4413; conditions: read-out: I50 (converted)
[15] = target: Beta-lactamase (Serratia marcescens, UniProt P18539); assay: Beta-lactamase inhibitory activity against cephalosporinase of Serratia marcescens. TN81; conditions: read-out: I50 (converted)
[16] = tested on: Klebsiella pneumoniae; assay: Beta-lactamase inhibitory activity against penicillinase of Klebsiella pneumoniae. TN1698
[17] = In vitro potentiation activity was tested after adding a concentration of […] into the agar plate of ampicillin or cefotiam; show synergistic effect; format: functional
[18] = target: Beta-lactamase (Staphylococcus aureus, UniProt P00807); assay: Beta-lactamase inhibitory activity against penicillinase of Staphylococcus aureus 1840; conditions: read-out: I50 (converted)
[19] = target: Beta-lactamase (Serratia marcescens) (UniProt P18539)
[20] = target: Beta-lactamase (Staphylococcus aureus) (UniProt P00807)
[21] = species on record: Mus musculus; assay: Half life in mouse kidney homogenates; format: ADME
Method in brief: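 Carbapenem at 50 µg/mL incubated in 10% mouse kidney homogenate at 30 °C; residual antibiotic measured at intervals by its β-lactamase-inhibiting activity.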

[22] = Mus musculus, kidney, read-out: ED50
[23] = Proteus vulgaris, IFO 3988, read-out: MIC
[24] = Morganella morganii, IFO 3168, read-out: MIC
[25] = Escherichia coli, read-out: MIC
[26] = Proteus mirabilis, IFO 3849, read-out: MIC
[27] = Enterobacter cloacae, IFO 12937, read-out: MIC
[28] = Acinetobacter calcoaceticus, IFO 13006, read-out: MIC
[29] = Staphylococcus aureus, read-out: MIC
[30] = Citrobacter freundii, IFO 12681, read-out: MIC
[31] = Pseudomonas aeruginosa, IFO 3455, read-out: MIC

Sequence of Beta-lactamase (Proteus vulgaris, UniProt P52664) (P52664 whole entry, looked up): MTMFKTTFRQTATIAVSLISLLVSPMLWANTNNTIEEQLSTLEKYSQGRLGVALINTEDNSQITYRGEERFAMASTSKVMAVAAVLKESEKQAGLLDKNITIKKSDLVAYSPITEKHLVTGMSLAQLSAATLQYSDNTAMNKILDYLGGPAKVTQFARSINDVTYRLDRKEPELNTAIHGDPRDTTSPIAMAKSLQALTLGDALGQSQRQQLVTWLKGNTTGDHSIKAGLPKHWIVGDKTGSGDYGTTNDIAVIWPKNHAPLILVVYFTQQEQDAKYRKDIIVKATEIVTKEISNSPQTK
Sequence of Beta-lactamase (Serratia marcescens, UniProt P18539) (P18539 whole entry): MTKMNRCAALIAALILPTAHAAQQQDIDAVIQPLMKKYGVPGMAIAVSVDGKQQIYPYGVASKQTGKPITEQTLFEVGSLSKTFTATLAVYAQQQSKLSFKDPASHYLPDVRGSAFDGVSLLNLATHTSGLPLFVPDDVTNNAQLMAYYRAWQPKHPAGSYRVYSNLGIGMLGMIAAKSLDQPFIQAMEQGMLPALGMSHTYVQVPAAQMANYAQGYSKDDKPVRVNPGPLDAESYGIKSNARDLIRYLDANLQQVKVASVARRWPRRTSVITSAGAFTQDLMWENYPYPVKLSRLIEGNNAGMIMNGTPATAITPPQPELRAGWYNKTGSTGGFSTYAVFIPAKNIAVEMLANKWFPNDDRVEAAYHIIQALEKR
Sequence of Beta-lactamase (Staphylococcus aureus, UniProt P00807) (P00807 whole entry): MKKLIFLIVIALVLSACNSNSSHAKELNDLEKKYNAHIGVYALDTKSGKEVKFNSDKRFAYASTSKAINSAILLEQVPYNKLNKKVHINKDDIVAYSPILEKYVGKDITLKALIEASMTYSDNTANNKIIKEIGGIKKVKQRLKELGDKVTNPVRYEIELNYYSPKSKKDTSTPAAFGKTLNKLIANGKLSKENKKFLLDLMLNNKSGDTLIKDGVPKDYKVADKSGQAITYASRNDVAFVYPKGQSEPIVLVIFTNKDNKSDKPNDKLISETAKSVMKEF
Sequence of Beta-lactamase (Staphylococcus aureus) (P00807 whole entry): as above
Sequence of Beta-lactamase (Serratia marcescens) (P18539 whole entry): as the sequence (P18539 whole entry) above

SMILES | ED50 [1, 22] [mg/kg] | MIC [2, 23] [µg/mL] | MIC [3, 24] [µg/mL] | MIC [4, 25] [µg/mL] | MIC [5, 26] [µg/mL] | MIC [6] [µg/mL] | MIC [7, 27] [µg/mL] | MIC [8, 28] [µg/mL] | MIC [9, 29] [µg/mL] | MIC [10, 30] [µg/mL] | MIC [11, 31] [µg/mL] | MIC [12] [µg/mL] | MIC [13] [µg/mL] | IC50 [14] [nM] | IC50 [15] [nM] | IC50 [18] [nM] | other results
CC(=O)N/C=C/SC1=C(C(=O)[O-])N2C(=O)[C@@H](C(C)(C)O)[C@H]2C1.[Na+] | > 50 | 3.13 | 1.56 | 3.13 | 3.13 | 1.56 | 1.56 | 6.25 | 1.56 | 0.2 | 12.5 | 0.39 | < 0.1 | – | – | – | –
CC(=O)N/C=C\SC1=C(C(=O)[O-])N2C(=O)[C@@H](C(C)(C)OS(=O)(=O)[O-])[C@H]2C1.[Na+].[Na+] | > 50 | 100 | 100 | 100 | 100 | 100 | 100 | > 100 | 6.25 | 50 | > 100 | 50 | 12.5 | 8.44 | 113 | 2220 | MIC [16]: 50 µg/mL; Activity [17]: synergistic effect; MIC [19]: 25 µg/mL; MIC [20]: 50 µg/mL
CC(=O)N/C=C/SC1=C(C(=O)[O-])N2C(=O)[C@@H](C(C)(C)OS(=O)(=O)[O-])[C@H]2C1.[Na+].[Na+] | > 50 | 50 | 50 | 6.25 | 50 | 12.5 | 12.5 | > 100 | 6.25 | 6.25 | > 100 | 6.25 | 3.13 | – | – | – | –
CC1(C)S[C@@H]2[C@H](NC(=O)[C@H](N)c3ccccc3)C(=O)N2[C@H]1C(=O)O | – | – | – | – | – | – | – | – | – | – | – | – | – | – | – | – | MIC [20]: 100 µg/mL (≈ 286 µM)
CC(=O)N/C=C\[S+]([O-])C1=C(C(=O)[O-])N2C(=O)[C@@H](C(C)(C)OS(=O)(=O)[O-])[C@H]2C1.[Na+].[Na+] (stereo in doubt; 21) | – | – | – | – | – | – | – | – | – | – | – | – | – | – | – | – | T1/2 [21]: 4.58 h
CC(=O)N/C=C\SC1=C(C(=O)[O-])N2C(=O)[C@@H](C(C)OS(=O)(=O)[O-])[C@H]2C1.[Na+].[Na+] (stereo partly drawn) | > 50 | 0.78 | 3.13 | 25 | 0.39 | 12.5 | 50 | 25 | 0.78 | 12.5 | 6.25 | 1.56 | 0.39 | 0.802 | 2.29 | 32.1 | Activity [17]: synergistic effect
CC(=O)N/C=C/[S+]([O-])C1=C(C(=O)[O-])N2C(=O)[C@@H](C(C)(C)O)[C@H]2C1.[Na+] (stereo in doubt; 20) | – | – | – | – | – | – | – | – | – | – | – | – | – | 7.68 | 2.14 | 1480 | ED50 [1]: 28.1 mg/kg; MIC [2]: 12.5 µg/mL; MIC [3]: 25 µg/mL; MIC [4]: 25 µg/mL; MIC [5]: 12.5 µg/mL; MIC [7]: 25 µg/mL; MIC [8]: 12.5 µg/mL; T1/2 [21]: 1.5 h; MIC [9]: 3.13 µg/mL; MIC [10]: 3.13 µg/mL; MIC [11]: 25 µg/mL
CC(=O)N/C=C/SC1=C(C(=O)[O-])N2C(=O)[C@@H](C(C)OS(=O)(=O)[O-])[C@H]2C1.[Na+].[Na+] (stereo partly drawn) | > 50 | 0.2 | 0.78 | 6.25 | 0.2 | 1.56 | 12.5 | 12.5 | 0.78 | 3.13 | 3.13 | 0.78 | < 0.1 | – | – | – | –
CC(=O)[N-]/C=C/SC1=C(C(=O)[O-])N2C(=O)[C@@H](C(C)O)[C@H]2C1.[Na+].[Na+] (stereo partly drawn) | 17.7 | 0.78 | 1.56 | > 100 | 0.78 | 6.25 | 12.5 | 12.5 | 0.2 | 1.56 | 25 | 0.39 | 0.2 | 4210 | 3.09 | 182 | –
